Compounds with a hit are over-represented: about 3.1% of the library has one in this group of screens.
KCNQ1 pot – potentiates or activates the human KCNQ1 potassium channel | B-score at 10 µM | CHO-K1 KCNQ1, thallium flux FluxOR fluorescence; stronger effect = higher value | actives 0.35% (n = 310,000) | P51787;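 active = fluorescence ratio B-score, a plate-corrected score, at least three library SD, with initial intensity B-score within 5 SD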
Target sequence (P51787 whole entry, looked up): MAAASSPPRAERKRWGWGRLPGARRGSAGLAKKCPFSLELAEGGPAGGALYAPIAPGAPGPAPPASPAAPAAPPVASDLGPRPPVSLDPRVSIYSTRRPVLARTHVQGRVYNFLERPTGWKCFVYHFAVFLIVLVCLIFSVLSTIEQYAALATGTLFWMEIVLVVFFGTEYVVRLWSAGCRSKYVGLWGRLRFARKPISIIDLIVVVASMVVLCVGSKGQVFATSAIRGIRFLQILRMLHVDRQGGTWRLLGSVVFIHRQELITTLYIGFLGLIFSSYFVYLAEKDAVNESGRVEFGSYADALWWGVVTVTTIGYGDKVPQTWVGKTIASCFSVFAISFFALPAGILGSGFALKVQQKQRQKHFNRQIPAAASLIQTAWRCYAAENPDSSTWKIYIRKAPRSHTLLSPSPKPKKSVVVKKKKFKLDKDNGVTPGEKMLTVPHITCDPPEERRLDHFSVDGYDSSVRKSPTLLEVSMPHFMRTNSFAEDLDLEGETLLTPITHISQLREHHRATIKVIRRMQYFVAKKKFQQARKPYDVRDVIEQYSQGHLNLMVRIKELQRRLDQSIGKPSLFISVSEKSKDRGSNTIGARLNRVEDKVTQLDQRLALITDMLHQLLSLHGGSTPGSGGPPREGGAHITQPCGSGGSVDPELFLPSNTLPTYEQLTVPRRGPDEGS
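System: CHO-K1 cells stably expressing KCNQ1 / Medium: assay buffer for compound exposure, DMSO matched across wells / Reagent: thallium- and potassium-containing depolarizing buffer / Compound: one concentration, matched DMSO / Incubation: 20 min compound pretreatment at room temperature / Measured by: kinetic FluxOR fluorescence, 10 s baseline plus 110 s post-stimulus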
KCNK9 block – inhibitors of human KCNK9 two-pore domain potassium channel. HEK293 KCNK9, FluxOR thallium flux fluorescence; stronger effect = lower value. B-score at 10 µM. actives 1.2% (n = 310,000). AID 488922;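 active = ratio B-score over 3 SD below the library mean, with starting fluorescence within 5 SD of its mean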;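 also: negative B-score means less thallium flux so channel inhibition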
KCNK3 block – human KCNK3 channel inhibition, primary screen. O14649. B-score at 10 µM. actives 0.84% (n = 340,000). CHO-KCNK3 thallium flux, FluxOR fluorescence; stronger effect = lower value. AID 602410;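 active = B-score under library mean minus 4 SD, starting fluorescence ratio at most library mean plus 5 SD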;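 also: more negative B-score means stronger inhibition of thallium flux through KCNK3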
hERG protect – compounds protecting human hERG from proarrhythmic drug block; Q12809; CHO-hERG, FluxOR thallium flux, dofetilide IC70 present; activation (rescue from dofetilide block), less the hit threshold, % at 10 µM; actives 0.51% (n = 310,000);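 active = activation above the mean of controls blocked by dofetilide plus 5 SD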;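 also: thallium influx through hERG after potassium depolarization seen as dye fluorescence rise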
KCNQ1 block – blocks the human KCNQ1 potassium channel; P51787; CHO-K1 KCNQ1, FluxOR thallium flux fluorescence; stronger effect = higher value; B-score at 10 µM; actives 1.3% (n = 310,000); AID 2642;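 active = compounds whose thallium flux B-score, printed positive for inhibition, exceeds three library SD while starting fluorescence stays within three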;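 also: channel opened by potassium depolarization with thallium stimulus after 20 min compound exposure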
KCNK9 inh conf – confirmation of human KCNK9 potassium channel inhibitors; shares compounds with KCNK9 block; HEK293 KCNK9 cells, FluxOR thallium flux fluorescence; inhibition, % at 10 µM; actives 43% (n = 4,900); AID 492992;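 active = thallium signal inhibited by more than 5 SD of the compound-free buffer control wells, on both duplicate plates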;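 also: 0% = assay buffer control wells without compound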
Kir2-1 spec – selectivity of KCNK9 modulators against mouse Kir2.1 | shares compounds with KCNK9 block | Kir2.1 cells, FluxOR thallium flux fluorescence | inhibition, % at 10 µM | actives 4% (n = 4,900) | AID 492993;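 active = thallium signal drop more than 5 SD beyond the mean of the no-compound control wells, seen in both duplicate plates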;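 also: signal is fluorescence rise after thallium addition divided by baseline fluorescence; plate controls were assay buffer only for no effect and full block by chlorpromazine control for full effect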
KCNK9 uninduced – second counter-screen for KCNK9 modulators: effect in non-induced cells; shares compounds with KCNK9 block; non-induced KCNK9-HEK293, FluxOR thallium flux; inhibition, % at 10 µM; actives 40% (n = 4,900); AID 492997;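 active = thallium signal drop beyond 5 SD of the untreated control mean, on both duplicate plates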;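 also: plate controls were buffer only IC0 wells for no effect and SID17386958 at its maximal inhibitory level for full effect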
* marks the source's active call; other numbers are inactive results; i = inactive; . = not tested or not shown.

SMILES	KCNQ1 pot	KCNK9 block	KCNK3 block	hERG protect	KCNQ1 block	KCNK9 inh conf	Kir2-1 spec	KCNK9 uninduced
CCN(CC)c1ccc2nc3c4ccccc4c(=O)cc-3oc2c1	i	i	.	-2.0	i	.	.	.
CC(C)OC(=O)CN1CCN(C2c3ccccc3-c3ccccc32)CC1	i	i	i	-6.2	i	i	i	i
CC(C)=CCC/C(C)=C/CC/C(C)=C/COc1ccc2ccc(=O)oc2c1	.	.	i	.	.	.	.	.
O=C(C[C@@H]1C/C=C\C[C@H](Cc2ccc(F)cc2)C(=O)OC[C@H]2CCCN2C1=O)N[C@H](CO)Cc1ccccc1	.	.	i	.	.	.	.	.
COc1ccc(C2c3ccsc3CCN2C(C)=O)cc1 (stereo unspecified)	i	i	i	-13.3	i	.	.	.
O=C1c2ccccc2C(=O)N1n1c(=O)[nH]c2ccccc2c1=O	i	i	i	-8.3	i	.	.	.
Cc1ccc(C(=O)COC(=O)C2C3C=CC(C3)C2C(=O)OCC(=O)c2ccc(C)c(C)c2)cc1C (stereo unspecified)	i	i	i	-9.7	i	i	i	i
Cc1ccc(Sc2c(C#N)c(-c3ccccc3)nn2C)cc1	i	-9.84*	i	-14.9	6*	56.5%*	i	39.5%*
O=[N+]([O-])c1cccc(-c2nc3ccccc3s/c2=N/O)c1	i	-8.8*	i	-18.2	i	29.5%*	i	37.5%*
CNCCNC[C@H](Cc1cccc2ccccc12)NCCc1ccccc1	.	.	i	.	.	.	.	.
C/C(CC(=O)Nc1ccccn1)=N\NC(=O)c1cccc(C)c1	i	i	i	-16.7	i	.	.	.
COC(=O)COc1ccc(/C=C2\SC(=O)N(CC(=O)Nc3ccccc3F)C2=O)cc1	i	i	i	-8.5	i	.	.	.
COc1ccccc1NS(=O)(=O)c1cc(NC(=O)C2CCC2)ccc1N1CCCCC1	i	-8.46*	i	-9.9	i	34.0%*	i	26.0%*
CN(CC(=O)Nc1cccc(F)c1)C(=O)c1ccc(N2CCCC2)c([N+](=O)[O-])c1	i	i	i	-10.8	i	.	.	.
CC(C(=O)N1CCc2ccccc21)N1CCN(c2cccc(C(F)(F)F)c2)CC1 (stereo unspecified)	i	i	i	-9.5	i	i	i	i
COc1ccc(-c2noc(CN(C)CCC3CCCCO3)n2)cc1 (stereo unspecified)	i	i	i	-5.3	i	i	i	i
CCOc1ccc(NC(=O)CN(C)C(=O)CN2C(=O)C3CCCCC3C2=O)cc1OCC (stereo unspecified)	.	.	i	.	.	.	.	.
CN(c1ccc(OCc2ccc([N+](=O)[O-])cc2)cc1)S(=O)(=O)c1ccccc1	i	-8.49*	i	-10.8	i	i	i	29.0%*
Cc1cc(NCCOCCO)n2c(nc3ccccc32)c1C#N	i	-13.9*	i	-3.1	i	35.5%*	i	i
C=CCn1cnc2c(c1=O)c1nc3ccccc3nc1n2/N=C/c1cc(OC)c(OC)c(OC)c1	i	i	i	-28.7	i	.	.	.
COc1cccc(COc2ccc3c(C)c(Cc4ccccc4)c(=O)oc3c2)c1	i	i	i	-6.0	i	.	.	.
Cc1cc(NS(=O)(=O)c2ccc(NC(=O)COc3ccccc3C(C)(C)C)cc2)no1	i	i	i	-8.3	i	.	.	.
COc1ccc(S(=O)(=O)N(C)c2ccc(C(=O)NC3CCCC3)cc2)cc1	i	i	i	-9.7	i	.	.	.
CC(C)(C)NC(=O)c1cccc(NC(=O)Cc2cccs2)c1	i	i	i	-11.2	i	.	.	.
CCCOc1c(Br)cc(C2C3=C(CCCC3=O)N(CC)C3=C2C(=O)CCC3)cc1OC	i	-8.45*	i	-8.7	i	i	i	31.0%*
SMILES	KCNQ1 pot	KCNK9 block	KCNK3 block	hERG protect	KCNQ1 block	KCNK9 inh conf	Kir2-1 spec	KCNK9 uninduced
O=c1ccc(S(=O)(=O)N2CCCC2)cn1Cc1ccc(Cl)cc1Cl	.	.	i	.	.	.	.	.
Cc1nn(-c2ccccc2)c(N)c1N=Nc1ccccc1	i	-10.7*	i	-12.4	i	29.0%*	i	27.5%*
COc1cccc(COC(=O)C2CCN(S(=O)(=O)c3ccc(C)cc3C)CC2)c1OC	i	i	i	-11.9	i	i	i	i
COc1ccc(-c2nn(-c3ccccc3)cc2CNC(=O)c2cccc([N+](=O)[O-])c2)cc1	i	-11*	i	-9.4	i	51.5%*	i	30.0%*
OCc1cccc[n+]1Cc1ccccc1	i	i	i	-6.2	i	.	.	.
Cn1c2cc(C#N)sc2c2cnn(Cc3ccc(F)cc3)c(=O)c21	.	.	i	.	.	.	.	.
C=C1CCN([C@H](C(=O)OCc2cccc(C)c2)C(C)C)S(=O)(=O)c2ccccc21	i	-9.02*	i	-11.7	i	46.5%*	i	i
CC12CC(NC(=O)N1c1cccc(C(=O)NCc3ccccn3)c1)c1ccccc1O2 (stereo unspecified)	i	i	i	-13.6	i	.	.	.
CN(C)c1cccc(C(=O)NNC(=S)NC2CC3CCC2C3)c1 (stereo unspecified)	i	i	i	-7.7	i	.	.	.
CCCCC[C@H]1CN(Cc2ccccc2)C(=O)[C@@H]1CC(=O)NCc1ccc(OC)cc1	i	i	i	-8.2	i	i	i	28.5%*
Cc1cc(NC(=O)/C=C/c2ccccc2Cl)n(-c2nc3ccccc3[nH]2)n1	i	-9.08*	i	-8.4	i	i	i	25.5%*
COc1ccc(C(=O)N=C2SC3CS(=O)(=O)CC3N2Cc2ccc(F)cc2)cc1 (stereo unspecified)	i	i	i	-4.4	i	.	.	.
O=C(Cn1cc(C(=O)c2cccs2)c2ccccc21)NC1CCCCC1	i	-12*	i	-8.8	i	53.5%*	i	28.0%*
O=C(NNC(=S)Nc1ccc(Cl)c(Cl)c1)c1cccc([N+](=O)[O-])c1	i	i	i	-26.1	11*	i	i	i
Cc1ccc(C(=O)NCCSCc2ccccc2)cc1[N+](=O)[O-]	i	i	i	-2.6	i	.	.	.
O=C(Nc1cccc(Cl)c1N1CCCC1)c1ccc([N+](=O)[O-])o1	i	-10*	i	-5.4	i	34.0%*	i	28.5%*
O=C(Nc1cccc(-c2csc(-c3ccccc3)n2)c1)c1cccs1	i	-11.8*	i	-6.3	i	45.0%*	i	i
